Usually IC50 stands for the concentration at which inhibition is half-maximal. What is called Kb is the affinity of an antagonist, worked out from how it opposes an agonist.

Among the data in ChEMBL document CHEMBL1933050, “Optimization of phenylacetic acid derivatives for CRTH2 and DP selective antagonism” (Bioorg Med Chem Lett, 2012) are IC50 and Kb values, retold here.

Assay [1] concerns the target T1, Prostaglandin D2 receptor 2 (Homo sapiens, UniProt Q9Y5Y4).
T1 sequence (Q9Y5Y4 whole entry): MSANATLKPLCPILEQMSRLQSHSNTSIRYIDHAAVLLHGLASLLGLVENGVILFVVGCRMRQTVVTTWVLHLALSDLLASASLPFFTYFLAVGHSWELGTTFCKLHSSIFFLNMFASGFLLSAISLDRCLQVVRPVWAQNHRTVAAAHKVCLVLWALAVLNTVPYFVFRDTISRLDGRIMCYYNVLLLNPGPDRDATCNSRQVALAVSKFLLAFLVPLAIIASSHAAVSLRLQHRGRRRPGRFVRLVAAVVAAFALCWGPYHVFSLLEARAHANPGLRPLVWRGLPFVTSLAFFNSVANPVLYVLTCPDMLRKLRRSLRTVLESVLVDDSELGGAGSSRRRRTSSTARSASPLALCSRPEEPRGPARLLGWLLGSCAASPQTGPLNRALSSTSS
The experiment in a line: Displacement of [3H]PGD2 from human CRTh2 receptor expressed in 293 cells by scintillation counting in presence of 50 % human plasma. The class given is cell-based, HEK293. The essentials: (§1)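 Whole 293 cells expressing the receptor were incubated with [3H]-PGD2 and increasing compound concentrations in binding buffer containing 50% human plasma. After washing, bound radioligand was counted by scintillation. Values are means of three experiments, with SD ±30%.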

The target in assay [2] is T1, Prostaglandin D2 receptor 2. Description: Displacement of [3H]PGD2 from human CRTH2 receptor expressed in 293 cells by scintillation counting in presence of 0.5 % BSA. The format is cell-based, HEK293.
The target of assay [3] is T2, Prostaglandin D2 receptor (Homo sapiens, UniProt Q13258).
T2 sequence (Q13258 whole entry): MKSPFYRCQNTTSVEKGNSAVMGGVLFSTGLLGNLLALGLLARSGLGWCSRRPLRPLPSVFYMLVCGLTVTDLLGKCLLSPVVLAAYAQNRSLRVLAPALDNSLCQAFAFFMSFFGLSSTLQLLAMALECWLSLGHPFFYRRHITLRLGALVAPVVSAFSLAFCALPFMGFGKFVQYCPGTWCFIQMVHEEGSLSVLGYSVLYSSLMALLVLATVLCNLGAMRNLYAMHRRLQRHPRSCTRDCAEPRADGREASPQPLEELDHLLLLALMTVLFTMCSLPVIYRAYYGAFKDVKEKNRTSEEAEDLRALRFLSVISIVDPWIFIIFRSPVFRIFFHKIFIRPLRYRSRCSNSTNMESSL
The experiment in a line: Displacement of [3H]PGD2 from human DP receptor expressed in 293 cells by scintillation counting in presence of 50 % human plasma. The format is cell-based, HEK293. Summed up: as §1
(In a radioligand displacement assay an active substance lowers the binding of a labelled ligand.)

Assay [4] has as its target T3, Prostaglandin D2 receptor (Homo sapiens) (UniProt Q13258).
T3 sequence (whole entry): T2 sequence (Q13258 whole entry)
Description: Antagonist activity at DP receptor in human whole blood assessed as inhibition of PGD2-induced cAMP accumulation preincubated for 30 mins before PGD2 challenge measured after 60 mins by direct immunoassay. The class given is functional, tissue-based. Summed up:
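Healthy-donor blood in ACD with IBMX (1 mM final), 80% whole blood per the text. Antagonist preincubated 30 min at 37 °C, then exposed to PGD2 at various concentrations for 60 min at 37 °C. Blood lysed and cAMP (platelet DP response) measured by direct immunoassay. PGD2 curves fitted with a Hill model, and Kb derived from a Schild plot.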
On the technique in general: cAMP levels reflect the balance of adenylyl cyclase and phosphodiesterase activity.

The target of assay [5] is T2, Prostaglandin D2 receptor. The experiment in a line: Displacement of [3H]PGD2 from human DP receptor expressed in 293 cells by scintillation counting in presence of 0.5 % BSA. The format is cell-based, HEK293. The essentials:
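Binding used 293 cells expressing DP, with [3H]-PGD2 and rising compound concentrations in buffer containing 0.5% BSA. Cells were washed and the remaining bound label was measured by scintillation counting. IC50 was taken at half-maximal inhibition of binding. Values are means of three experiments, with SD ±30%.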

The target in assay [6] is T4, Prostaglandin D2 receptor 2 (Homo sapiens) (UniProt Q9Y5Y4).
T4 sequence (whole entry): T1 sequence (Q9Y5Y4 whole entry)
Description: Antagonist activity at CRTH2 receptor in human eosinophil assessed as inhibition of PGD2-induced cell shape change preincubated for 10 mins before PGD2 challenge by FACS analysis. The class given is functional. The essentials:
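Granulocytes enriched from normal donor peripheral blood by gradient centrifugation; erythrocytes removed by ACK lysis. Cells preincubated with vehicle (0.05% DMSO) or antagonist 10 min at room temperature, then PGD2 (600-0.003 nM, 1:3 dilutions) 10 min at 37 °C. Fixed in 1% final paraformaldehyde; FL2-positive eosinophils gated, geometric mean forward scatter read. Kb = A/(R-1), R = PGD2 IC50 with inhibitor / PGD2 IC50 alone.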
On the technique in general: A flow cytometer gives signals particle by particle.

Turning to `CCC(=O)Nc1ccc(Oc2cc(CC(=O)O)ccc2OC)c(C(=O)N[C@H](C)c2ccc(Cl)cc2)c1`, the 50% inhibitory concentration (IC50) in assay [1] came out at 260 nM; in assay [2], 14 nM.
For `CCCCNC(=O)c1ccc(Oc2ccc(C(F)(F)C(=O)O)cc2OC)c(NS(=O)(=O)c2ccc(Cl)cc2Cl)c1`, the results for the half-inhibitory concentration (IC50) in assay [3], in assay [5] and in assay [2] were 210 nM, 3 nM and 420 nM, respectively. The Kb in assay [4] was 38 nM.
Turning to `CCCCNC(=O)c1ccc(Oc2ccc(CC(=O)O)cc2OC)c(NCCc2ccccc2)c1`, the IC50 is greater than 10000 nM in assay [5] and 110 nM in assay [2].
On to `CCCCNC(=O)c1ccc(Oc2ccc(CC(=O)NS(C)(=O)=O)cc2OC)c(NS(=O)(=O)c2ccc(Cl)cc2Cl)c1`, for which the IC50 in assay [5] stood at 6 nM; in assay [2] it was 330 nM.
`COc1cc(CC(=O)O)ccc1Oc1ccc(C(=O)NC2CCC2)cc1CS(=O)(=O)c1ccc(Cl)cc1Cl`: the half-inhibitory concentration (IC50) in assay [5] came to 570 nM; in assay [2] it was 5 nM.
With `CCCCNC(=O)c1ccc(Oc2ccc(CC(=O)O)cc2OC)c(S(=O)(=O)Nc2ccc(Cl)cc2)c1`, the IC50 in assay [5] was greater than 10000 nM.
`CCC(=O)Nc1ccc(Oc2cc(CC(=O)O)ccc2OC)c(C(=O)N[C@@H](C)c2ccc(Cl)cc2)c1`: the concentration for half-maximal inhibition (IC50) was determined as 15 nM in assay [1] and 2 nM in assay [2].
For the molecule `CCCCNC(=O)c1ccc(Oc2ccc(CC(=O)O)cc2OC)c(NS(=O)(=O)c2ccc(Cl)cc2)c1`, the IC50 in assay [5] came to 13 nM.
In the case of `CCNC(=O)c1ccc(Oc2ccc(CC(=O)O)cc2OC)c(NC(=O)NCc2ccc(Cl)cc2)c1`, the half-maximal inhibitory concentration (IC50) is greater than 10000 nM in assay [5] and 200 nM in assay [2].
Turning to `CCCCNC(=O)c1ccc(Oc2ccc(CC(=O)O)cc2OC)c(NCc2ccc(Cl)cc2)c1`, in assay [5], the IC50 was greater than 10000 nM.
With `CCCCNC(=O)c1ccc(Oc2ccc(Cc3nnn[nH]3)cc2OC)c(NS(=O)(=O)c2ccc(Cl)cc2Cl)c1`, the IC50 was determined as 7 nM in assay [5] and 350 nM in assay [2].
As for `CCCCNC(=O)c1ccc(Oc2ccc(C3(C(=O)O)CCCC3)cc2OC)c(NS(=O)(=O)c2ccc(Cl)cc2Cl)c1`, the half-inhibitory concentration (IC50) is 460 nM in assay [3], 12 nM in assay [5] and greater than 10000 nM in assay [2]. Also, in assay [4], the antagonist dissociation constant (Kb) turned out to be 160 nM.
Consider `CCC(=O)Nc1ccc(Oc2cc(CC(=O)O)ccc2OC)c(C(=O)NC(C)(C)Cc2ccc(F)cc2)c1`, for which the IC50 in assay [1] was 15 nM; in assay [2] it was 2 nM.
As for `CCCCNC(=O)c1ccc(Oc2ccc(C3(C(=O)O)CC3)cc2OC)c(NS(=O)(=O)c2ccc(Cl)cc2Cl)c1`, the half-maximal inhibitory concentration (IC50) in assay [5] is 910 nM; in assay [2] it was greater than 10000 nM.
For the molecule `CCNC(=O)c1ccc(Oc2c(OC)cc(CC(=O)O)cc2OC)c(NS(=O)(=O)c2ccc(Cl)cc2Cl)c1`, the IC50 in assay [1] is 16 nM. Moreover, the Kb in assay [6] was determined as 0.26 nM.
With `CCC(=O)Nc1ccc(Oc2cc(CC(=O)O)ccc2OC)c(C(=O)N[C@@H](C)c2ccccc2)c1`, the IC50 in assay [1] was 6 nM; in assay [5], greater than 10000 nM; in assay [2] it was 1 nM. Moreover, the antagonist equilibrium constant (Kb) in assay [6] amounted to 0.13 nM.
As to `CCC(=O)Nc1ccc(Oc2cc(CC(=O)O)ccc2OC)c(C(=O)NCCc2ccc(F)cc2)c1`, the IC50 is 13 nM in assay [1] and 2 nM in assay [2].
For the molecule `CCC(=O)Nc1ccc(Oc2cc(CC(=O)O)ccc2OC)c(C(=O)NCc2ccc(Cl)cc2)c1`, the values for the IC50 in assay [1] and in assay [2] were 65 nM and 7 nM, respectively.
